How the values were obtained:
Rattus norvegicus [1] = assay: Compound was evaluated for the type-I hypersensitivity in rat POA model at a concentration of 5% administered topically.; format: functional
Outline: (§1)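 Modified Iso passive ocular anaphylaxis in 150–200 g rats. Each eye was sensitized by three conjunctival injections of 50 μL of 1:4-diluted rat IgE anti-ovalbumin antiserum. At 24 h, 10 μL of drug solution was instilled topically 15 min before, just prior to, and 15 min after IV ovalbumin (25 mg/kg) with Evans blue (12.5 mg/kg). At 30 min, eye tissue dye was extracted in acetone/0.5% Na2SO4 and read at 620 nm. Result expressed as % inhibition.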

Rattus norvegicus [2] = assay: Compound was evaluated for the type-I hypersensitivity in rat POA model at a concentration of 1% administered topically.; format: functional; outline: as §1
Rattus norvegicus [3] = assay: Compound was evaluated for the type-I hypersensitivity in rat POA model at a concentration of 3% administered topically.; format: functional; outline: as §1
[4] = Compound was evaluated for pyranenamine lipophilicity; format: physicochemical; conditions: octanol/water
Rattus norvegicus [5] = assay: Compound was evaluated for the type-I hypersensitivity in rat POA model after intravenous administration.; format: functional; conditions: read-out: ID50 (the source's name)
Outline: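 Modified Iso method. Rats of 150–200 g were sensitized with three conjunctival injections per eye (bulbar, palpebral, lower) of 50 μL of 1:4-diluted rat IgE anti-ovalbumin antiserum. 24 h later, drug was given IV just before IV challenge with ovalbumin (25 mg/kg) plus Evans blue (12.5 mg/kg in saline). Eyelids and eyeballs were taken at 30 min, extracted in acetone/0.5% sodium sulfate, and read at 620 nm. Result expressed as ID50 (mg/kg).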

Rattus norvegicus [6] = assay: Compound was evaluated for the type-I hypersensitivity in rat POA model at a concentration of 4% administered topically.; format: functional
Outline: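 Modified Iso method. Rats (150–200 g) sensitized with three 50 µL injections per eye (bulbar conjunctiva, palpebral, lower conjunctiva) of 1:4-diluted rat IgE anti-ovalbumin antisera. After 24 h, iv challenge with ovalbumin 25 mg/kg plus Evans blue 12.5 mg/kg. Drug (10 µL) instilled 15 min before, just before and 15 min after challenge. Killed at 30 min; eyelids and eyeballs extracted in acetone/0.5% sodium sulfate; read at 620 nm; % inhibition.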

Rattus norvegicus [7] = assay: Compound was evaluated for the type-I hypersensitivity in rat POA model at a concentration of 10% administered topically.; format: functional; outline: as §1

SMILES | Inhibition (Rattus norvegicus [1]) [%] | Inhibition (Rattus norvegicus [2]) [%] | Inhibition (Rattus norvegicus [3]) [%] | logP [4] | ED50 (Rattus norvegicus [5]) [mg/kg] | Inhibition (Rattus norvegicus [6]) [%] | Inhibition (Rattus norvegicus [7]) [%]
CC(=O)c1c(O)c(/C(C)=N/c2cc(NC(=O)C(CO)CO)cc(NC(=O)C(CO)CO)c2)c(O)oc1=O | 41 | 12 | 31 | -2.43 | 30 |  | 
CC(=O)c1c(O)c(/C(C)=N/c2cc(NC(=O)CO)cc(NC(=O)CO)c2)c(O)oc1=O |  |  | 15 | -0.32 | 30 |  | 
O=C([O-])c1cc(=O)c2c(OCC(O)COc3cccc4oc(C(=O)[O-])cc(=O)c34)cccc2o1.[Na+].[Na+] [CROMOLYN SODIUM] |  |  |  |  |  | 0 | 
CC(=O)C1=C(O)C(=C(C)Nc2cc(NC(=O)[C@@H](O)CO)cc(NC(=O)[C@@H](O)CO)c2)C(=O)OC1=O | 63 |  | 40 | -2.44 | 30 |  | 79
CC(=O)C1=C(O)C(=C(C)Nc2cc(NC(=O)[C@H](O)CO)cc(NC(=O)[C@H](O)CO)c2)C(=O)OC1=O |  |  |  | -2.44 | 300 |  | 
CC(=O)c1c(O)c(/C(C)=N/c2cc(NC(=O)C(O)CO)cc(NC(=O)C(O)CO)c2)c(O)oc1=O (stereo not given) |  | 16 | 25 | -2.44 | 60 |  | 

— ChEMBL document CHEMBL1125909, “Synthesis of chiral and achiral pyranenamine derivatives. Potent agents with topical ocular antiallergic activity” (J Med Chem, 1991)
